In article PMC9558256 (ACS Omega, 2022):

How the values were obtained:
[1] = tested on: P. falciparum resistant strain F32-ART; experiment: Antiplasmodial activity; assay type: cell-based; conditions: Plasmodium falciparum, F32, read-out: P. falciparum F32ART IC50
In short: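 Test compounds screened against artemisinin-resistant P. falciparum F32-ART (selected after 144 intermittent, increasing artemisinin doses) by SYBR Green at 1 and 10 μM, in triplicate, in two independent experiments. Compounds giving around or above 50% growth inhibition at 10 μM were retested at four doses, each in triplicate, to derive IC50.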

[2] = Cytotoxicity on Vero cells; assay type: cell-based; conditions: African green monkey
[3] = tested on: L. donovani intramacrophage amastigote forms (LV9); experiment: In vitro antileishmanial evaluation on intramacrophage amastigotes; assay type: cell-based; conditions: Leishmania donovani, RAW264.7, 48 h, read-out: L. donovani IC50
In short: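 RAW 264.7 macrophages were infected with L. donovani LV9 axenic amastigotes at 10 parasites per macrophage. Test compound was added 24 h post-infection for 48 h, with top concentrations set from RAW 264.7 cytotoxicity. Parasite growth reduction was read by SYBR Green incorporation and IC50 derived by regression. Miltefosine served as reference drug.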

[4] = Cytotoxicity on RAW 264.7 macrophages; assay type: cell-based; conditions: mouse
[5] = tested on: L. donovani axenic amastigotes (LV9); experiment: In vitro antileishmanial evaluation on axenic amastigotes; assay type: cell-based; conditions: Leishmania donovani, read-out: IC50 on the axenic form of L. donovani
M. tuberculosis H37Rv = experiment: MIC determination by resazurin reduction microplate assay; assay type: cell-based, Mycobacterium tuberculosis; conditions: MIC comparison with literature BNF15

| Structure (SMILES) | IC50 [1] [µM] | CC50 [2] [µM] | IC50 [3] [µM] | CC50 [4] [µM] | IC50 [5] [µM] | fold less active than BNF15 against M. tuberculosis (M. tuberculosis H37Rv) |
| --- | --- | --- | --- | --- | --- | --- |
| CC(C)(C)Nc1oc2c(c1-c1cccc(Br)c1)C(=O)c1ccccc1C2=O [Compound 10, 3-(3-Bromophenyl)-2-(tert-butylamino)naphtho[2,3-b]furan-4,9-dione] | > 10 | – | – | – | – | – |
| O=C1C(O)=C([C@H]2CC[C@H](c3ccc(Cl)cc3)CC2)C(=O)c2ccccc21 [atovaquone (7), atovaquone, reference compound] | 0.001 | 6 | 11.1 | 44 | – | – |
| CC(C)(C)Nc1oc2c(c1-c1cc3ccccc3[nH]1)C(=O)c1ccccc1C2=O [Compound 14, 2-(tert-Butylamino)-3-(1H-indol-2-yl)naphtho[2,3-b]furan-4,9-dione] | > 10 | – | – | – | – | – |
| CC(C)(C)NC=C1C(=O)C(=O)c2ccccc2C1=O [Compound 28, 3-((tert-Butylamino)methylene)naphthalene-1,2,4(3H)-trione] | 1.4 | > 50 | 3.5 | > 100 | < 10 | – |
| Cn1ncc2cc(-c3c(NC(C)(C)C)oc4c3C(=O)c3ccccc3C4=O)ccc21 [Compound 13, 2-(tert-Butylamino)-3-(1-methyl-1H-indazol-5-yl)naphtho[2,3-b]furan-4,9-dione] | > 10 | – | – | – | – | – |
| O=C1c2ccccc2C(=O)c2c1oc(NC1CCCCC1)c2-c1ccc([N+](=O)[O-])o1 [Compound 21, 2-(Cyclohexylamino)-3-(5-nitrofuran-2-yl)naphtho[2,3-b]furan-4,9-dione] | > 10 | – | – | – | – | – |
| CCCCNc1oc2c(c1-c1ccc(Cl)cc1)C(=O)c1ccccc1C2=O [Compound 23, 2-(Butylamino)-3-(4-chlorophenyl)naphtho[2,3-b]furan-4,9-dione] | > 10 | – | – | – | – | – |
| CCCCNc1oc2c(c1C1CCN(Cc3ccccc3)CC1)C(=O)c1ccccc1C2=O [Compound 27, 3-(1-Benzylpiperidin-4-yl)-2-(butylamino)naphtho[2,3-b]furan-4,9-dione] | 4 | 24 | – | – | – | – |
| CCCCNC=C1C(=O)C(=O)c2ccccc2C1=O [Compound 29, 3-((Butylamino)methylene)naphthalene-1,2,4(3H)-trione] | 1.9 | > 50 | 6.33 | 46.5 | < 10 | – |
| CCCCNc1oc2c(c1-c1cc(OC)c(OC)c(OC)c1)C(=O)c1ccccc1C2=O [Compound 24, 2-(Butylamino)-3-(3,4,5-trimethoxyphenyl)naphtho[2,3-b]furan-4,9-dione] | 9 | > 100 | – | – | – | – |
| CC(C)(C)Nc1oc2c(c1-c1ccc(Cl)cc1)C(=O)c1ccccc1C2=O [Compound 9, 2-(tert-Butylamino)-3-(4-chlorophenyl)naphtho[2,3-b]furan-4,9-dione] | > 10 | – | – | – | – | – |
| O=C1c2ccccc2C(=O)c2c1oc(NC1CCCCC1)c2-c1ccc(Cl)cc1 [Compound 18, 3-(4-Chlorophenyl)-2-(cyclohexylamino)naphtho[2,3-b]furan-4,9-dione] | 11 | 50 | 9.41 | 54.2 | < 10 | – |
| COc1cc(-c2c(NC3CCCCC3)oc3c2C(=O)c2ccccc2C3=O)cc(OC)c1OC [Compound 19, 2-(Cyclohexylamino)-3-(3,4,5-trimethoxyphenyl)naphtho[2,3-b]furan-4,9-dione] | 6 | > 100 | – | – | – | – |
| CCCCNc1oc2c(c1-c1ccc([N+](=O)[O-])o1)C(=O)c1ccccc1C2=O [Compound 26, 2-(Butylamino)-3-(5-nitrofuran-2-yl)naphtho[2,3-b]furan-4,9-dione] | > 10 | – | – | – | – | – |
| COc1ccc(-c2c(NC(C)(C)C)oc3c2C(=O)c2ccccc2C3=O)cc1OC [Compound 12, 2-(tert-Butylamino)-3-(3,4-dimethoxyphenyl)naphtho[2,3-b]furan-4,9-dione] | > 10 | – | – | – | – | – |
| CC(C)(C)Nc1oc2c(c1C1CCN(Cc3ccccc3)CC1)C(=O)c1ccccc1C2=O [Compound 17, 3-(1-Benzylpiperidin-4-yl)-2-(tert-butylamino)naphtho[2,3-b]furan-4,9-dione] | 2.5 | 86 | – | – | – | about 7 fold |
| O=C1C=C(O)C(=O)c2ccccc21 [lawsone (1), 2-hydroxy-1,4-naphthoquinone, reference compound] | > 10 | – | 6.27 | 44 | – | – |
| CCCCCCCCCCCCCCCCOP(=O)([O-])OCC[N+](C)(C)C [miltefosine, reference compound] | – | – | 1.46 | 22.6 | – | – |
| COc1cc(-c2c(NC(C)(C)C)oc3c2C(=O)c2ccccc2C3=O)cc(OC)c1OC [Compound 11, 2-(tert-Butylamino)-3-(3,4,5-trimethoxyphenyl)naphtho[2,3-b]furan-4,9-dione] | > 10 | – | – | – | – | – |
| CC(C)(C)Nc1oc2c(c1C1CCN(C(=O)OC(C)(C)C)CC1)C(=O)c1ccccc1C2=O [Compound 16, tert-Butyl 4-(2-(tert-Butylamino)-4,9-dioxo-4,9-dihydronaphtho[2,3-b]furan-3-yl)piperidine-1-carboxylate] | > 10 | – | 6.97 | 49.2 | < 10 | – |
| Cn1ncc2cc(-c3c(NC4CCCCC4)oc4c3C(=O)c3ccccc3C4=O)ccc21 [Compound 20, 2-(Cyclohexylamino)-3-(1-methyl-1H-indazol-5-yl)naphtho[2,3-b]furan-4,9-dione] | 10 | – | – | – | – | – |
| O=C1c2ccccc2C(=O)c2c1oc(NC1CCCCC1)c2C1CCN(Cc2ccccc2)CC1 [Compound 22, 3-(1-Benzylpiperidin-4-yl)-2-(cyclohexylamino)naphtho[2,3-b]furan-4,9-dione] | 3.6 | 36 | – | – | – | – |
| CC(C)(C)Nc1oc2c(c1-c1ccc([N+](=O)[O-])o1)C(=O)c1ccccc1C2=O [Compound 15, 2-(tert-Butylamino)-3-(5-nitrofuran-2-yl)naphtho[2,3-b]furan-4,9-dione] | > 10 | – | – | – | – | – |
